Assay outcomes (PubChem BioAssay)
Pf gamet viab: inhibitors of late stage P. falciparum gametocyte viability. inhibition, % at 10.9 µM. 150,000 tested, 0.065% active. AID 743093. P. falciparum stage V gametocytes, ATP luminescence, 24 h;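 active = inhibition above the mean plus 3 SD of compounds within the control limits, set per campaign, cut at about 38% in these data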;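 also: 0% = DMSO wells and 100% = medium only without gametocytes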
FLuc inhib CS: Photinus pyralis luciferase inhibition counter-screen. P08659. ATPLite firefly luciferase biochemical luminescence, 10 min. inhibition, % at 10 µM. 200,000 tested, 1.5% active. AID 1006;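 active = inhibition above about 50% when tested at 10 µM, limit read from the data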
Target sequence (P08659 whole entry, looked up): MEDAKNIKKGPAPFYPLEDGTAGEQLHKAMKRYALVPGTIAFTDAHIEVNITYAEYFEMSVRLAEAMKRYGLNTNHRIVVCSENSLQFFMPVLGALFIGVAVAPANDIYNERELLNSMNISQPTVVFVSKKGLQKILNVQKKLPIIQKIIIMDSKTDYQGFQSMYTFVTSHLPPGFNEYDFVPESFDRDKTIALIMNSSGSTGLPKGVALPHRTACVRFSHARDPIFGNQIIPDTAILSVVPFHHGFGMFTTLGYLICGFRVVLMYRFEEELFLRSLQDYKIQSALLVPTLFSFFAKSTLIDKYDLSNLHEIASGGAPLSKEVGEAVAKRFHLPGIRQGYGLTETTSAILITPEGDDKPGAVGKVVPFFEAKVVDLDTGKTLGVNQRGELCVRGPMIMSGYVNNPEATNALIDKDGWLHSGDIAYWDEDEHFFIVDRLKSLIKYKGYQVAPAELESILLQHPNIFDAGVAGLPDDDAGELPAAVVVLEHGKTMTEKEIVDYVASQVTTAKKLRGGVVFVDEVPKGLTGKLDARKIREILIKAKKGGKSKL
NF-kB neuron act: raises NF-kB expression in human neuronal cells; NF-kB reporter expression; hits give high values; fold change at 12.5 µM; 190,000 tested, 1.6% active; AID 1239; in the data active = fold change above about 3.3
STAT1 act: STAT1 signaling activation | NIH 3T3 STAT1-luciferase reporter, IFN-gamma, luminescence; 100% = IFN-gamma alone, no compound | activation (% of control), % at 5.5 µM | 200,000 tested, 2.6% active;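 active = activation above the screen-wide mean activation plus 3 SD, cut at about 130% in these data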;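 also: raw ratio to IFN-gamma control signal so 100% means no change and 0% no light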
APP 5'UTR act: activates APP 5'UTR luciferase reporter; SH-SY5Y APP 5'UTR luciferase reporter, luminescence; zero percent = DMSO vehicle wells; activation, % at 2 µM; 190,000 tested, 1% active;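 active = activation above a set limit, based on mean plus 3 SD of controls, cut at about 140% in these data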
FLuc act counter: firefly luciferase counter-screen for stimulation assays; P08659; ATPlite luciferase biochemical, luminescence, 10 min; 0 = ATP-free wells, 1 = DMSO control; activation factor at 10 µM; 200,000 tested, under 10 active;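 active = luciferase activation factor, scaled between plate controls, of at least 2 with compound at 10 µM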
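Material: Luciferase/luciferin reagent mix; Doses: test compounds dosed from 2 mM stocks in 100% DMSO; Schedule: 10 min incubation after luciferase reagent addition, room temperature; Measured by: luminescence from luciferase reaction; Read-out: luminescence gain marking luciferase activators.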
* marks the source's active call; other numbers are inactive results. Rows were chosen to be rich in hits. Some 3.5% of all compounds tested hit in one or more screens of this group.

For O=C(NNc1nc2ccccc2s1)Nc1ccccc1 the results were Pf gamet viab -11, FLuc inhib CS 2, NF-kB neuron act 1.7, STAT1 act 138*, APP 5'UTR act 115 and FLuc act counter 1.
For CN(C)/C=C(\C#N)c1nc2ccccc2[nH]1 the results were FLuc inhib CS -2, NF-kB neuron act 1.4, STAT1 act 106, APP 5'UTR act 15 and FLuc act counter 1.
Screening Cc1ccc(/C=N/Nc2nnc(Cc3ccccc3)c(=O)[nH]2)o1 returned FLuc inhib CS 1, NF-kB neuron act 0.99, STAT1 act 91, APP 5'UTR act 8 and FLuc act counter 1.
Screening CC(C)OC(=O)c1c2c(n3ccccc13)C(=O)c1ccccc1C2=O returned Pf gamet viab -8, FLuc inhib CS -6, NF-kB neuron act 0.59, STAT1 act 97, APP 5'UTR act -5 and FLuc act counter 1.1.
For CCOC(=O)/C(=C\c1ccccc1)C(=O)c1cc(C(C)=O)c(Nc2ccccc2)s1 the results were FLuc inhib CS -6, NF-kB neuron act 9.7*, STAT1 act 79, APP 5'UTR act -11 and FLuc act counter 1.1.
For Cn1ccnc1SCC(=O)Nc1nc2ccccc2s1 the results were Pf gamet viab -2, FLuc inhib CS 1, NF-kB neuron act 0.88, STAT1 act 134*, APP 5'UTR act 27 and FLuc act counter 1.
Screening Clc1cccc(CN2CCSCC2)c1Cl returned Pf gamet viab 5.
Screening CC(=O)Nc1ccc2nc(-c3cccn3C)[nH]c2c1 returned Pf gamet viab 2.
Cc1ccc(NC(=O)/C(C#N)=C/c2ccsc2)c(C)c1 was read as Pf gamet viab -18, FLuc inhib CS 5, NF-kB neuron act 1.7, STAT1 act 137*, APP 5'UTR act -3 and FLuc act counter 0.9.
Screening Cc1ccc(S(=O)(=O)N2CCOCC2)cc1NC(=O)COC(=O)Cc1ccsc1 returned Pf gamet viab -5, FLuc inhib CS -8, NF-kB neuron act 0.94, STAT1 act 90, APP 5'UTR act -2 and FLuc act counter 1.1.
For CC(C)Oc1ccccc1C1Nc2ccccc2C(=O)N1c1ccc2c(c1)OCCO2 (centres undefined) the results were FLuc inhib CS 7, NF-kB neuron act 4.6*, STAT1 act 116, APP 5'UTR act 150* and FLuc act counter 0.9.
For Cc1ccc(-n2ncc3c(NCc4ccccc4)ncnc32)cc1 the results were FLuc inhib CS 1, NF-kB neuron act 1.5, STAT1 act 136*, APP 5'UTR act 53 and FLuc act counter 1.
CC(C)Oc1ccccc1C1CC(=O)Nc2cc3c(cc21)OCCO3 (centres undefined) was read as Pf gamet viab 13, FLuc inhib CS -17, NF-kB neuron act 3.9*, STAT1 act 90, APP 5'UTR act -95 and FLuc act counter 1.2.
For COc1ccc2c(c1)S/C(=C\C(=O)c1ccncc1)N2C the results were FLuc inhib CS 34, NF-kB neuron act 2.1, STAT1 act 125, APP 5'UTR act 44 and FLuc act counter 0.7.
For C/C(=N\NC(=O)c1nn(C)c(C)c1Br)c1cccc(NC(=O)c2ccoc2C)c1 the results were Pf gamet viab -6, FLuc inhib CS 20, NF-kB neuron act 1.5, STAT1 act 150*, APP 5'UTR act 59 and FLuc act counter 0.8.
Screening COc1ccc(OCCN2C(=O)c3ccccc3C2=O)cc1 returned Pf gamet viab 2, FLuc inhib CS 0, NF-kB neuron act 1.7, STAT1 act 126, APP 5'UTR act 8 and FLuc act counter 1.
`O=c1oc(-c2ccco2)nc2sc3c(c12)CCCC3` gave FLuc inhib CS 79*, NF-kB neuron act 1.9, STAT1 act 95, APP 5'UTR act 16 and FLuc act counter 0.2.
`CC(C)CNC(=O)c1ccc(Cl)c(N)c1` gave FLuc inhib CS 0, NF-kB neuron act 0.87, STAT1 act 97, APP 5'UTR act -11 and FLuc act counter 1.
For O=C(NC1=NCCS1)c1ccccc1Cl the results were Pf gamet viab 4.
`COc1ccc(-c2nnc(SCC(=O)Nc3ccccc3OC)o2)cc1` gave FLuc inhib CS 6, NF-kB neuron act 4.1*, STAT1 act 101, APP 5'UTR act 117 and FLuc act counter 0.9.
O=c1[nH]c(CN2CCN(S(=O)(=O)c3cccs3)CC2)nc2c(Br)cc(Br)cc12 was read as Pf gamet viab -11, FLuc inhib CS -4, NF-kB neuron act 0.95, STAT1 act 104, APP 5'UTR act 13 and FLuc act counter 1.
Screening Nc1nnc(-c2ccc(Cl)c([N+](=O)[O-])c2)s1 returned Pf gamet viab -2, FLuc inhib CS -5, NF-kB neuron act 1.4, STAT1 act 85, APP 5'UTR act 4 and FLuc act counter 1.
`Cc1ccc(Nc2nc(-c3ccccc3)c(CC(=O)O)s2)cc1` gave Pf gamet viab -6, FLuc inhib CS 6, NF-kB neuron act 1.3, STAT1 act 131*, APP 5'UTR act 53 and FLuc act counter 0.9.
C#CCSc1ncc(-c2ccccc2)cn1 was read as Pf gamet viab 17, FLuc inhib CS 11, NF-kB neuron act 1.9, STAT1 act 112, APP 5'UTR act 13 and FLuc act counter 0.9.
Oc1ccccc1-c1cc(-c2ccc3c(c2)OCCO3)n[nH]1 was read as FLuc inhib CS 66*, NF-kB neuron act 8.9*, STAT1 act 111, APP 5'UTR act 211* and FLuc act counter 0.3.
For COCc1cc(C)nc(SCc2nc3ccccc3c(=O)[nH]2)c1C#N the results were Pf gamet viab -8, FLuc inhib CS -5, NF-kB neuron act 1.3, STAT1 act 112, APP 5'UTR act 8 and FLuc act counter 1.1.
Screening COc1ccc(C(=O)Nc2nccs2)cc1OC returned Pf gamet viab -47, FLuc inhib CS 3, NF-kB neuron act 1.3, STAT1 act 113, APP 5'UTR act -5 and FLuc act counter 1.
COc1ccc2nc(NC(=O)CSc3nnc(-c4ccoc4C)n3C)sc2c1 was read as Pf gamet viab 18, FLuc inhib CS 60*, NF-kB neuron act 2.4, STAT1 act 130*, APP 5'UTR act 49 and FLuc act counter 0.4.
`Cc1ccc(Cl)cc1N(CC(=O)NCc1ccccc1)S(C)(=O)=O` gave Pf gamet viab 0.
`Cc1ccc2nc(=O)c(NNc3ccccc3)cnc2c1` gave FLuc inhib CS 3, NF-kB neuron act 1.7, STAT1 act 139*, APP 5'UTR act 18 and FLuc act counter 1.
For O=C(Nc1ccc(OC(F)(F)F)cc1)C1=NCCN1 the results were Pf gamet viab -1, FLuc inhib CS 63*, NF-kB neuron act 1.7, STAT1 act 115, APP 5'UTR act 17 and FLuc act counter 0.4.
Screening COc1ccc(C(=O)C2CN(c3ccccc3)CC2c2ccc(Cl)cc2)cc1 (centres undefined) returned Pf gamet viab 18, FLuc inhib CS -5, NF-kB neuron act 1, STAT1 act 95, APP 5'UTR act 10 and FLuc act counter 1.1.
